Active and inactive are the calls of the source. No cut-off for these calls is given here.
Tests used:
ABCB1 (P-glycoprotein) = ABCB1 (P-glycoprotein) (Homo sapiens, UniProt P08183); assay: Inhibition of ABCB1 in human KBV1 cells assessed as inhibition of calcein-AM efflux at 1 uM relative to tariquidar; type: cell-based; conditions: probe calcein-AM, read-out: Imax
[1] = biological target: ATP-dependent translocase ABCB1 (Homo sapiens, UniProt P08183); assay: Inhibition of ABCB1 in human KBV1 cells assessed as inhibition of calcein-AM efflux; type: cell-based
[2] = biological target: T1, Multidrug resistance-associated protein 1 (Homo sapiens, UniProt P33527); assay: (§1) Inhibition of human MRP1 expressed in MDCK2 cells assessed as inhibition of calcein-AM efflux at 30 uM relative to reversan; type: cell-based, MDCK-II; conditions: mdck-ii, 30 µM
Outline: (§2)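 MDCKII-MRP1 cells seeded at 20,000–25,000/well and washed next day with HEPES loading buffer, pH 7.4. Loaded 60 min at 37 °C with 0.5 µM calcein-AM in buffer with BSA and pluronic F127, plus compound (10 nM–100 µM). Cells were PFA-fixed, fluorescence read at 485/535 nm, DMSO control subtracted. […] Mean ± SEM, 2–4 experiments in triplicate.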

[3] = biological target: T2, Broad substrate specificity ATP-binding cassette transporter ABCG2 (Homo sapiens, UniProt Q9UNQ0); assay: Inhibition of ABCG2 in human MCF7/Topo cells by Hoechst 33342 assay; type: cell-based
T2 sequence (Q9UNQ0 whole entry): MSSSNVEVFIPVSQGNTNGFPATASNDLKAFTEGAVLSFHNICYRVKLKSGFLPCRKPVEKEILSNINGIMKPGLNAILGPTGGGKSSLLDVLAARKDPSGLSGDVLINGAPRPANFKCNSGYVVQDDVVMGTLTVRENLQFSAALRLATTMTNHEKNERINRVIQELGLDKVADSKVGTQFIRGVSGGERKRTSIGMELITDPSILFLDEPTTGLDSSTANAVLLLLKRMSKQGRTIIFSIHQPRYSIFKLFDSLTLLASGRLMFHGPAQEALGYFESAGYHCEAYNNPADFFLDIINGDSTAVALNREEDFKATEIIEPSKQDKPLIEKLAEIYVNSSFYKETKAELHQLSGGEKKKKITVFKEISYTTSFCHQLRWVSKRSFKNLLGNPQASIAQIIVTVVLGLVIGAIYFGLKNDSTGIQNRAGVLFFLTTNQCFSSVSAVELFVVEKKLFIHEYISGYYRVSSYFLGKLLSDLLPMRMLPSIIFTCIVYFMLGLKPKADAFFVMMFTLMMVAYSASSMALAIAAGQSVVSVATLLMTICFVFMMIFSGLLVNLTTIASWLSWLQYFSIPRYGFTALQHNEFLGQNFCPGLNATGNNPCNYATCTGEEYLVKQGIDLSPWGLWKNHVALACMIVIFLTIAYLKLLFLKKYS

ABCG2 (BCRP) = biological target: T3, ABCG2 (BCRP) (Homo sapiens, UniProt Q9UNQ0); assay: Inhibition of ABCG2 in human MCF7/Topo cells at 10 uM by Hoechst 33342 assay relative to fumitremorgin C; type: cell-based; conditions: probe Hoechst 33342, read-out: Imax
T3 sequence (Q9UNQ0 whole entry): T2 sequence (Q9UNQ0 whole entry)
Outline: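 Hoechst 33342 microplate assay in ABCG2-overexpressing MCF-7/Topo cells, kept in EMEM with 10% FCS and 550 nM topotecan. Imax relative to 10 µM fumitremorgin C (100%). IC50 from four-parameter logistic fit. Mean ± SEM, 2–4 experiments.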

HaCaT = assay: Cytotoxicity against human HaCaT cells at 1 to 10 uM after 140 hrs by kinetic crystal violet staining based assay; type: cell-based
Outline: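 Spontaneously immortalized human HaCaT keratinocytes in RPMI-1640 with pyruvate, HEPES and added glucose, pre-treated with EDTA before trypsinization. Cytotoxicity followed in a kinetic assay.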

MRP1 (ABCC1) = MRP1 (ABCC1) (Homo sapiens, UniProt P33527); assay: as §1; type: cell-based, MDCK-II; conditions: MDCK2 cells expressing human MRP1, probe calcein-AM, read-out: Imax; outline: as §2
[4] = Chemical stability in DMEM culture medium supplemented with 10% FCS at 37 degC after 48 hrs by RP-HPLC analysis; type: physicochemical; conditions: cattle
Outline: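 Compounds held in DMEM with 10% FCS at 37 °C for up to 48 h, then analysed for degradation.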

MDCK2 [5] = assay: Antiproliferative activity against human ABCC1 transfected MDCK2 cells assessed as reduction in cell proliferation at 10 uM by crystal violet staining based assay; type: functional
Outline: (§3)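 MDCKII-MRP1 cells transfected with human ABCC1, kept in DMEM with 10% FCS at 37 °C and 5% CO₂. Kinetic crystal violet chemosensitivity assay with the modulator alone; proliferation followed over time.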

MDCK2 [6] = assay: Antiproliferative activity against human ABCC1 transfected MDCK2 cells assessed as reduction in cell proliferation at 1.5 uM by crystal violet staining based assay; type: functional
[7] = biological target: T2, Broad substrate specificity ATP-binding cassette transporter ABCG2; assay: Inhibition of human ABCG2 expressed in HEK293 cells by mitoxantrone flow cytometric analysis; type: cell-based
[8] = biological target: T1, Multidrug resistance-associated protein 1; assay: Inhibition of human ABCC1 transfected in MDCK2 cells assessed as potentiation of etoposide-induced cytotoxicity at 1 and 5 uM by crystal violet staining based assay; type: cell-based; conditions: mdck-ii
[9] = Cytotoxicity against human ABCC1 transfected MDCK2 cells assessed as reduction in cell proliferation at 10 uM by crystal violet staining based assay; type: ADME, Canis lupus familiaris; conditions: dog, mdck-ii; outline: as §3
[10] = biological target: T1, Multidrug resistance-associated protein 1; assay: Inhibition of human ABCC1 transfected in MDCK2 cells assessed as potentiation of doxorubicin-induced cytotoxicity at 1 and 5 uM by crystal violet staining based assay; type: cell-based; conditions: mdck-ii
Plasma = assay: Metabolic stability in NMRI mouse plasma assessed as compound degradation at 140 uM after 1 min to 24 hrs by RP-HPLC analysis
[11] = biological target: T1, Multidrug resistance-associated protein 1; assay: Inhibition of human ABCC1 transfected in MDCK2 cells assessed as potentiation of etoposide-induced cytotoxicity at 1 uM by crystal violet staining based assay; type: cell-based; conditions: mdck-ii

Sequence of ATP-dependent translocase ABCB1 (P08183 whole entry): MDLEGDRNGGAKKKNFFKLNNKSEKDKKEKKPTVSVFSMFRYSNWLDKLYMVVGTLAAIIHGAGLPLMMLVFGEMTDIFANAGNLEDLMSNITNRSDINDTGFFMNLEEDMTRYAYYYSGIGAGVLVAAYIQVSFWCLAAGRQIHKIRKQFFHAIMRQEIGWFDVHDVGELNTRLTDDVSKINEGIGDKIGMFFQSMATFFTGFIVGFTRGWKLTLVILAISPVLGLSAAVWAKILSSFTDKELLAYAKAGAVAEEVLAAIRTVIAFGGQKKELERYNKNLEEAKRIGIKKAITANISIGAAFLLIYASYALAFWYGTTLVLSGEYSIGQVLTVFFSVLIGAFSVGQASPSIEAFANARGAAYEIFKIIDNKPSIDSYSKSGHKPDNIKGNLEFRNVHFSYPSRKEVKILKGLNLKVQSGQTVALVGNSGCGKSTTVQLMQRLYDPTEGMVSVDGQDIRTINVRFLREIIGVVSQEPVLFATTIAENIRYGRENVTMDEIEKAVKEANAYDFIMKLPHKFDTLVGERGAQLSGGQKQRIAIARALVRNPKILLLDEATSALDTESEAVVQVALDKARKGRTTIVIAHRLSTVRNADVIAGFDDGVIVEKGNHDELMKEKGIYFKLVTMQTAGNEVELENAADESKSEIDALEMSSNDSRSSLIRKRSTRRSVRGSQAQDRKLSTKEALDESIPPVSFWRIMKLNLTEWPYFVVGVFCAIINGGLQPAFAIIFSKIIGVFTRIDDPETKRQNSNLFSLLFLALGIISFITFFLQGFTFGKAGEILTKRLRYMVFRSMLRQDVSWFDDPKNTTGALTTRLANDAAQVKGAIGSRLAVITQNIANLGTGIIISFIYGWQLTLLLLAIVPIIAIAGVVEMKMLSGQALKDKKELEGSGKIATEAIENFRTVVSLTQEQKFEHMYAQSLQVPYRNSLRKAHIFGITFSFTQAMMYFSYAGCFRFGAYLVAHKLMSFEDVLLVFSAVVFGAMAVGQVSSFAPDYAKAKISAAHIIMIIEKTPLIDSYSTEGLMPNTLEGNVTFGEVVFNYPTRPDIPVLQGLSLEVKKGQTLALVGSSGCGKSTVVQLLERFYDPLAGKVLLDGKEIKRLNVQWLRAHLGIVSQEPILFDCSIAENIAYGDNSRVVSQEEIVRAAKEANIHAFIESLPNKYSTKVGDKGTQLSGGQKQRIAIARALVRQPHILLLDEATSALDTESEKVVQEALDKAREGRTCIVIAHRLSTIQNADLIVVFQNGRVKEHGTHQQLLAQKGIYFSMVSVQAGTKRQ
Sequence of ABCB1 (P-glycoprotein) (P08183 whole entry): as above
Sequence of MRP1 (ABCC1) (P33527 whole entry): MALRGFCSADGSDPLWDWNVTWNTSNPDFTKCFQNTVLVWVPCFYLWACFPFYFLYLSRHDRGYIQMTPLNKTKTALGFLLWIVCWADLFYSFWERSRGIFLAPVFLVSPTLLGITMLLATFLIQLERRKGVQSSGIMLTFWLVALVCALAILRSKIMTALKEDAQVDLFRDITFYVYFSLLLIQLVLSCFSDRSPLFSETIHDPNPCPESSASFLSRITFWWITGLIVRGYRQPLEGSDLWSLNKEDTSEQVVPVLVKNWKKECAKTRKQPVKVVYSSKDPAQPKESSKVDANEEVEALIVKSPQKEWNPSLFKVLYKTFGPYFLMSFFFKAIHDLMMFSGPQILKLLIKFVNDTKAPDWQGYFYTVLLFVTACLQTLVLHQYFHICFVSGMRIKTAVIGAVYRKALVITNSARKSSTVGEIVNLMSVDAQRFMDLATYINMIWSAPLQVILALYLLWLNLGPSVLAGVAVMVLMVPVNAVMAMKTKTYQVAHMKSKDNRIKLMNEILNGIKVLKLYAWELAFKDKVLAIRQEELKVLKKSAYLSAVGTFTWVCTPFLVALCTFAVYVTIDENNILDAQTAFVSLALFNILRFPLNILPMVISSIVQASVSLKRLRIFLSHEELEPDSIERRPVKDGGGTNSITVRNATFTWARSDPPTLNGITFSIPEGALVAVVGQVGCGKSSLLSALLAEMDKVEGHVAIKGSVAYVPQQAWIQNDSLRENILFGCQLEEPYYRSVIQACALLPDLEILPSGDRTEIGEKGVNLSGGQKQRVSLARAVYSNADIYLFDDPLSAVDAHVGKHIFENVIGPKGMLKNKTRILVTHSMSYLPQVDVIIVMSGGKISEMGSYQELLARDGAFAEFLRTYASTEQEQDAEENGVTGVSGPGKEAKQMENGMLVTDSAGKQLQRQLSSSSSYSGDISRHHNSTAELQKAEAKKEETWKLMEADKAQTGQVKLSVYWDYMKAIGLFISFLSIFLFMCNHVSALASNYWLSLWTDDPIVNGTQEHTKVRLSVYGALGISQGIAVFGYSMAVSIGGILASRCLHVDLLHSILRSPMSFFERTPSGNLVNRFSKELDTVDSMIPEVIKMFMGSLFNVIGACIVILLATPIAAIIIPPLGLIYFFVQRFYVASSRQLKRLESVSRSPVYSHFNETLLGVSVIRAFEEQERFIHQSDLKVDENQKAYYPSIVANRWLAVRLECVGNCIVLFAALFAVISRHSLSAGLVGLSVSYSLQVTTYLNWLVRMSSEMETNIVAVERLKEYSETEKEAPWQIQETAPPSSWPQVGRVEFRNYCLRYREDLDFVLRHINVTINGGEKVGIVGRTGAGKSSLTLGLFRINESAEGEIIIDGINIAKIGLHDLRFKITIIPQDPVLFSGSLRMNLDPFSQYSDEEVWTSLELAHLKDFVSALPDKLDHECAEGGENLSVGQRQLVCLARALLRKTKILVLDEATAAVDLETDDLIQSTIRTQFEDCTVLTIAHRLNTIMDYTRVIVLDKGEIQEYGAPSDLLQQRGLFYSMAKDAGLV
T1 sequence (P33527 whole entry): as above

SMILES | IC50 ([1]; read-out: IC50) [µM] | IC50 ([3]; read-out: IC50) [µM] | Emax at 10 µM (ABCG2 (BCRP)) [%] | inhibition at 30 µM (MRP1 (ABCC1)) [%] | IC50 ([1]; kbv1) | IC50 ([3]; mcf7/topo) | further results
COc1cc(OC)c2c(=O)cc(N3CCN(Cc4ccc(C#N)cc4)CC3)oc2c1 | > 100 | 99.7 | 59.1 | 115 |  |  | 
COc1ccc(CN2CCN(c3cc(=O)c4c(OC)cc(OC)cc4o3)CC2)cc1 |  | > 100 |  |  | Not Active |  | 
COc1cc([C@@H]2c3cc4c(cc3[C@@H](O[C@@H]3O[C@@H]5CO[C@@H](C)O[C@H]5[C@H](O)[C@H]3O)[C@H]3COC(=O)[C@H]23)OCO4)cc(OC)c1O |  |  |  |  |  |  | Activity (MDCK2 [5]): Active; Activity (MDCK2 [6]): Active
COc1cc(OC)c2c(=O)cc(NCCCN3CCOCC3)oc2c1 |  |  |  | 14 | Not Active | Not Active | 
COc1cc(OC)c2c(=O)cc(N3CCN(Cc4ccc(C(F)(F)F)cc4)CC3)oc2c1 | 31.3 | > 100 |  |  |  |  | inhibition at 1 µM (ABCB1 (P-glycoprotein)): 21.8%; Imax [2]: 158.6%
COc1ccc(CCNC(=O)c2cc(=O)c3c(OCc4ccccc4)cccc3o2)cc1OC |  |  | 108 |  | Not Active |  | 
CN(C)C(=O)CCSC(SCCC(=O)[O-])c1cccc(/C=C/c2ccc3ccc(Cl)cc3n2)c1.[Na+] (stereo not drawn) |  |  |  |  | Not Active | Not Active | 
COc1cc(OC)c2c(=O)cc(N3CCN(Cc4ccc(NC(C)=O)cc4)CC3)oc2c1 |  |  |  |  | Not Active | Not Active | 
COc1cc(OC)c2c(=O)cc(N3CCN(Cc4ccc(SC(F)(F)F)cc4)CC3)oc2c1 | 36.6 | > 100 |  | 136 |  |  | inhibition at 1 µM (ABCB1 (P-glycoprotein)): 29.4%
COc1cc(OC)c2c(=O)cc(N3CCN(Cc4ccc(S(=O)(=O)C(F)(F)F)cc4)CC3)oc2c1 | > 100 | > 100 |  | 98.8 |  |  | 
COc1cc2c(cc1OC)CN(CCc1ccc(NC(=O)c3cc(OC)c(OC)cc3NC(=O)c3cnc4ccccc4c3)cc1)CC2 | 0.22 |  |  |  |  |  | 
COc1cc(OC)c2c(=O)cc(N3CCN(c4ccc([N+](=O)[O-])cc4)CC3)oc2c1 |  |  | 22.6 | 64.1 | Not Active |  | 
O=C(NCCCN1CCOCC1)c1cnn2c(-c3ccccc3)cc(-c3ccccc3)nc12 | 6.8 |  |  |  |  |  | inhibition (INH) [8]: Active; inhibition at 1 µM (ABCB1 (P-glycoprotein)): 143%; Activity [9]: Non-toxic; inhibition (INH) [10]: Active
COc1cc(OC)c2c(=O)cc(N3CCN(Cc4ccc(F)c(F)c4)CC3)oc2c1 | 58.5 | 66.6 | 50.4 | 141 |  |  | inhibition at 1 µM (ABCB1 (P-glycoprotein)): 14.3%
COc1cc(OC)c2c(=O)cc(NCCc3ccc(OC)c(OC)c3)oc2c1 |  | > 100 |  |  | Not Active |  | 
COc1cc(OC)c2c(=O)cc(N3CCN(Cc4ccc5nonc5c4)CC3)oc2c1 |  |  |  | 120 | Not Active | Not Active | Stability (Plasma): Stable; Activity (HaCaT): Non-toxic; inhibition (INH) [11]: Active; Activity [9]: Non-toxic; Stability [4]: Stable; inhibition (INH) [10]: Active
COc1cc(OC)c2c(=O)cc(N3CCN(C)CC3)oc2c1 |  |  |  |  | Not Active | Not Active | 
COc1cccc2oc(N3CCN(Cc4ccc([N+](=O)[O-])cc4)CC3)cc(=O)c12 |  |  |  | 38.8 | Not Active | Not Active | 

Second part, led by results:

IC50 ([1]; read-out: IC50) [µM] | IC50 ([3]; read-out: IC50) [µM] | Emax at 10 µM (ABCG2 (BCRP)) [%] | inhibition at 30 µM (MRP1 (ABCC1)) [%] | IC50 ([1]; kbv1) | IC50 ([3]; mcf7/topo) | SMILES | further results
32.8 | 38.2 | 44 |  |  |  | COc1cc(OC)c2c(=O)cc(N3CCN(Cc4cccc([N+](=O)[O-])c4)CC3)oc2c1 | inhibition at 1 µM (ABCB1 (P-glycoprotein)): 29.2%; Imax [2]: 193.3%
33 | 36.9 | 31.9 | 118 |  |  | COc1cc(OC)c2c(=O)cc(N3CCN(CCc4ccc([N+](=O)[O-])cc4)CC3)oc2c1 | Activity (HaCaT): Non-toxic; inhibition at 1 µM (ABCB1 (P-glycoprotein)): 54.8%; Stability [4]: Stable
 | 87.8 | 56.9 | 130 | Not Active |  | COc1cc(OC)c2c(=O)cc(N3CCN(Cc4ccc([N+](=O)[O-])cc4)CC3)oc2c1 | Activity (HaCaT): Non-toxic; Stability [4]: Stable
 |  |  |  | Not Active | Not Active | COc1cc(OC)c2c(=O)cc(N3CCN(Cc4ccc(S(C)(=O)=O)cc4)CC3)oc2c1 | 
 |  |  |  | Not Active | Not Active | COc1cc(OC)c2c(=O)cc(N3CCN(Cc4ccc(N)cc4)CC3)oc2c1 | 
 |  |  | 19.7 | Not Active | Not Active | COc1cc(OC)c2c(=O)cc(N3CCN(C(=O)c4ccc([N+](=O)[O-])cc4)CC3)oc2c1 | 
 | 12 | 23.1 | 70.5 | Not Active |  | COc1cc(O)c2c(=O)cc(C(=O)N3CCN(Cc4ccc([N+](=O)[O-])cc4)CC3)oc2c1 | Activity (HaCaT): Non-toxic; Stability [4]: Stable
15.8 | 16.3 | 84.1 |  |  |  | O=C(c1cc(=O)c2c(OCc3ccccc3)cccc2o1)N1CCN(Cc2ccccc2)CC1 | inhibition at 1 µM (ABCB1 (P-glycoprotein)): 34.3%; % inhibition [7]: 9.8%
83.9 | > 100 |  | 139 |  |  | COc1cc(OC)c2c(=O)cc(C(=O)N3CCN(CCc4ccc([N+](=O)[O-])cc4)CC3)oc2c1 | Activity (HaCaT): Non-toxic; inhibition at 1 µM (ABCB1 (P-glycoprotein)): 37.7%; Stability [4]: Stable
 | > 100 |  | 44.5 | Not Active |  | COc1cc(OC)c2c(=O)cc(N3CCN(CCc4ccccc4)CC3)oc2c1 | Activity (HaCaT): Non-toxic; Stability [4]: Stable
58.2 | > 100 |  | 73.1 |  |  | COc1cc(OC)c2c(=O)cc(C(=O)N3CCN(Cc4ccc([N+](=O)[O-])cc4)CC3)oc2c1 | Activity (HaCaT): Non-toxic; inhibition at 1 µM (ABCB1 (P-glycoprotein)): 33.4%
 | 34.9 | 90.5 | 68.8 | Not Active |  | COc1cc(O)c2c(=O)cc(C(=O)N3CCN(Cc4ccccc4[N+](=O)[O-])CC3)oc2c1 | 
> 100 | 37.6 | 72.6 | 68.8 |  |  | COc1cc(OC)c2c(=O)cc(N3CCN(Cc4ccccc4[N+](=O)[O-])CC3)oc2c1 | 
> 100 | > 100 |  | 118 |  |  | COC(=O)c1ccc(CN2CCN(c3cc(=O)c4c(OC)cc(OC)cc4o3)CC2)cc1 | 
 |  |  |  | Not Active | Not Active | COc1cc(OC)c2c(=O)cc(N3CCN(Cc4ccccc4)CC3)oc2c1 | 
